Experimental data collected from several papers.
Protocols differ between the studies behind these lines.
Mode: inhibitor
CHEK2: Serine/threonine-protein kinase Chk2 (CHEK2, Homo sapiens, UniProt O96017)

CNc1cc(Oc2cc(C(=O)Nc3cc(N4CCN(C)CC4)cc(C(F)(F)F)c3)ccc2C)ncn1
inhibition (CHEK2; target engagement in cells; chemoproteomics; Huh-7; 1 µM): -100%

CCCS(=O)(=O)Nc1ccc(F)c(C(=O)c2c[nH]c3ncc(-c4ccc(Cl)cc4)cc23)c1F
inhibition (CHEK2; enzyme activity; 1 µM): < 10%

CNc1cccc2cc(C(=O)Nc3ccc(C(=O)O)cc3)c(=O)[nH]c12
inhibition (CHEK2; enzyme activity; 10 µM): 15%

Cc1ncc([N+](=O)[O-])n1C(=NO)c1ccccc1C(F)(F)F
inhibition (CHEK2; enzyme activity; 10 µM): 17.1%

CN(c1ncccc1CNc1nc(Nc2ccc3c(c2)CC(=O)N3)ncc1C(F)(F)F)S(C)(=O)=O
inhibition (CHEK2; enzyme activity; 1 µM): 33.1%

CN1CC(Oc2cnc(C#N)cc2-c2ccn3nc(NC(=O)C4CC4)cc3c2)C1
inhibition (CHEK2; enzyme activity; 1 µM): 0%

CCOc1cc(-c2nncn2C)ccc1Nc1ncc2cc(C)nc(NCC(C)(C)C)c2n1
inhibition (CHEK2; enzyme activity; FRET; 1 µM): < 15%

CSc1nc(C)c(-c2ccnc(Nc3ccc(N4CCOCC4)cc3)c2)[nH]1
inhibition (CHEK2; enzyme activity; 10 µM): -5.4%

COc1cc2ncnc(Nc3ccc(Oc4ccccc4)cc3C)c2cc1OC
inhibition (CHEK2; enzyme activity; 1 µM): 83%

CN(C)C1CCN(CC#Cc2nn(C3CCCC3)c3nc(NCc4ccccc4)ncc23)C1 (centres unmarked)
inhibition (CHEK2; enzyme activity; FRET; 10 µM): 17%

Cc1ccc(Nc2nccc(N(C)c3ccc4c(C)n(C)nc4c3)n2)cc1S(N)(=O)=O
inhibition (Serine/threonine-protein kinase Chk2 (CHEK2, Homo sapiens, UniProt O96017, I157T); enzyme activity; 10 µM): 30%

CCN1CCN(Cc2ccc(NC(=O)c3ccc(C)c(Oc4ccnc5[nH]ccc45)c3)cc2C(F)(F)F)CC1
inhibition (CHEK2; target engagement in cells; chemoproteomics; A-375; 0.5 µM): -16.3%

CNC(=O)c1cc(Oc2ccc(NC(=O)Nc3ccc(Cl)c(C(F)(F)F)c3)cc2)ccn1
inhibition (CHEK2; enzyme activity; 0.3 µM): -5%

COc1cc2ncnc(Nc3ccc(Oc4ccccc4)c(C)c3C)c2cc1OC
inhibition (CHEK2; enzyme activity; 1 µM): 36%
